≈ marks a conversion by molar mass, not a printed value.
Legend:
[1] = system: LAC yceI::Tn azoR2; assay: MIC; format: cell-based, Staphylococcus aureus
Summary of the method: (§1)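 Overnight cultures were grown in 5 mL Mueller-Hinton at 37 °C with shaking at 200 rpm. They were diluted 1/1000 into 96-well plates holding serial dilutions of test compound in Mueller-Hinton broth. Plates were sealed against drying and incubated statically at 37 °C for 18 h before reading. All strains are isogenic and in the LAC background.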

[2] = system: MRSA strain LAC; assay: Selection of spontaneous resistant mutants, frequency; format: cell-based, Staphylococcus aureus; details: 8x MIC, 3 d incubation
[3] = system: LAC pEPSA5_azoR; assay: MIC; format: cell-based, Staphylococcus aureus; details: cultured with 1% xylose
Summary of the method: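 pEPSA vector strains were cultured with 1% xylose for induction. Overnight Mueller-Hinton cultures (37 °C, 200 rpm) were diluted 1/1000 into serial dilutions of test compound in Mueller-Hinton broth in 96-well plates. Plates were incubated statically at 37 °C for 18 h. Values are representative of three independent experiments.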

[4] = system: S. aureus LAC pLL39_yceI; assay: MIC; format: cell-based, Staphylococcus aureus; details: genotype pLL39_yceI, LAC background
[5] = system: LAC pEPSA5_yceI; assay: MIC; format: cell-based, Staphylococcus aureus; details: for MIC: LAC pEPSA5_yceI
Summary of the method: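 LAC strains carried empty pEPSA5 or pEPSA5_yceI (yceI under a xylose-inducible promoter). They were grown overnight with or without xylose induction; for the azoR overexpression set, pEPSA strains were cultured with 1% xylose. The 1/1000 inoculum went into Mueller-Hinton broth with serial compound dilutions, incubated statically at 37 °C for 18 h. Values represent three independent experiments.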

[6] = system: S. aureus LAC yceI::Tn pLL39_yceI; assay: MIC; format: cell-based, Staphylococcus aureus; details: genotype yceI::Tn pLL39_yceI, LAC background
[7] = system: S. aureus LAC yceI::Tn pLL39_yceI2; assay: MIC; format: cell-based, Staphylococcus aureus; details: genotype yceI::Tn pLL39_yceI2, LAC background
[8] = system: S. aureus LAC pLL39; assay: MIC; format: cell-based, Staphylococcus aureus; details: genotype pLL39, LAC background
[9] = system: LAC yceI::Tn azoR4 pCM28; assay: MIC; format: cell-based, Staphylococcus aureus
Summary of the method: as §1

[10] = system: S. aureus (ATCC 43300); assay: Membrane depolarization assay; format: cell-based, Staphylococcus aureus; details: 4.5x MIC, 10 min; positive control sodium deoxycholate
Summary of the method: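 ATCC 43300 was grown from a single colony in Mueller-Hinton to OD600 0.5, then loaded with DiBAC4 (final 20 μg/mL) for 5 min. Bacteria plus dye received test compound at 4.5x MIC; controls were no addition (negative) and 0.05% w/v sodium deoxycholate (positive). Fluorescence (ex 490/em 510 nm) was read every 5 s for 10 min, in triplicate.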

[11] = system: JSF-3151–resistant strains; assay: MIC versus JSF-3151-resistant strains compared to the parental strain; format: cell-based, Staphylococcus aureus; details: yceI promoter mutants versus parent
[12] = system: MRSA COL strain; assay: Mouse peritonitis-sepsis model; format: in vivo, Staphylococcus aureus; details: single dose 24 mg/kg intraperitoneal, 1 h post-infection
[13] = system: Vero cells; format: cell-based; details: 72 h
[14] = system: LAC yceI::Tn pCM28; assay: MIC; format: cell-based, Staphylococcus aureus
Summary of the method: as §1

[15] = system: LAC yceI::Tn azoR4 pCM28_azoR; assay: MIC; format: cell-based, Staphylococcus aureus
Summary of the method: as §1

[16] = system: S. aureus LAC yceI::Tn pLL39_yceI3; assay: MIC; format: cell-based, Staphylococcus aureus; details: genotype yceI::Tn pLL39_yceI3, LAC background

Compound: O=C(Nc1cc(Cl)cc2cccnc12)c1ccc([N+](=O)[O-])s1 [JSF-3151]
- MIC shift versus yceI::Tn parental strain ([1]; azoR2 (Trp60stop)): 32 fold
- MIC ([1]; genotype yceI::Tn azoR2): 25 µg/mL (≈ 74.9 µM)
- frequency of resistant mutants [2]: 6 x 10^−8
- MIC [3]: 0.39 µg/mL (≈ 1.17 µM)
- MIC [4]: 6.2 µg/mL (≈ 18.6 µM)
- MIC ([5]; growth with xylose +): >50 µg/mL
- MIC ([5]; growth with xylose −): 3.1 µg/mL (≈ 9.29 µM)
- resistance versus strain carrying empty vector pEPSA5 ([5]; overnight induction with xylose): > 64 fold
- MIC [6]: 1.6 µg/mL (≈ 4.79 µM)
- MIC [7]: 50 µg/mL (≈ 150 µM)
- MIC [8]: 6.2 µg/mL (≈ 18.6 µM)
- MIC [9]: 25 µg/mL (≈ 74.9 µM)
- membrane depolarization (DiBAC4 fluorescence) [10]: failed to compromise the cell membrane
- loss of susceptibility of three representative mutants [11]: > 16 fold
- mice surviving 3 d post-administration [12]: 2 out of 12
- survival 3 d post-administration [12]: 16.7%
- Vero cell CC50 [13]: > 50 µg/mL
- CC50 ([13]; read-out: Vero cell CC50): > 150 µM
- MIC [14]: 0.78 µg/mL (≈ 2.34 µM)
- MIC [15]: 1.5 µg/mL (≈ 4.49 µM)
- MIC [16]: 50 µg/mL (≈ 150 µM)

Reference: publication PMC8591627 (ACS infectious diseases, 2021)
